Data as given in ChEMBL document CHEMBL5042484, “Design of SARS-CoV-2 PLpro Inhibitors for COVID-19 Antiviral Therapy Leveraging Binding Cooperativity” (J Med Chem, 2022).
Activity calls are given as the source filed them. The rule behind the calls is not given here.

Experiments:
[1] = Inhibition of SARS-CoV-2 PLpro using Z-RLRGG-AMC as substrate preincubated for 10 mins followed by substrate addition measured for 15 mins by fluorescence plate reader assay; set-up: species or system Severe acute respiratory syndrome coronavirus 2
[2] = Binding affinity to […] sensor chip immobilized His-tagged SARS-CoV-2 PLpro assessed as equilibrium dissociation constant by surface plasmon resonance analysis; set-up: species or system Severe acute respiratory syndrome coronavirus 2
[3] = system: Severe acute respiratory syndrome coronavirus 2; experiment: Inhibition of SARS-CoV-2 PLpro assessed as viral PLpro-mediated deISGylation using ISG-15-AMC as substrate at 30 uM preincubated for 10 mins followed by substrate addition measured for 15 mins by fluorescence plate reader assay
How it was run: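 Run like the RLRGG-AMC PLpro assay (HEPES pH 7.5 buffer, 10 min preincubation, 15 min fluorescence read), but with 4 nM PLpro and 0.5 µM ISG15-AMC as substrate.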

[4] = system: Severe acute respiratory syndrome coronavirus 2; experiment: Inhibition of SARS-CoV-2 PLpro assessed as viral PLpro-mediated deubiquitination using Ub-AMC as substrate at 30 uM preincubated for 10 mins followed by substrate addition measured for 15 mins by fluorescence plate reader assay
How it was run: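 Run like the RLRGG-AMC PLpro assay (HEPES pH 7.5 buffer, 10 min preincubation, 15 min fluorescence read), but with 80 nM PLpro and 0.5 µM Ub-AMC as substrate.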

A549 [5] = experiment: Cytotoxicity against human A549 cells overexpressing ACE2 receptor assessed as cell viability at <50 uM incubated for 48 hrs by Cell Titer-Glo luminescent assay; assay type: toxicity, cell-based; conditions: a549, 48 h
A549 [6] = experiment: Cytotoxicity against human A549 cells overexpressing ACE2 receptor assessed as cell viability at 100 uM incubated for 48 hrs by Cell Titer-Glo luminescent assay; assay type: toxicity, cell-based; conditions: a549, 48 h
A549 [7] = experiment: Cytotoxicity against human A549 cells overexpressing ACE2 receptor assessed as cell viability at < 30 uM incubated for 48 hrs by Cell Titer-Glo luminescent assay; assay type: toxicity, cell-based; conditions: a549, 48 h
[8] = Inhibition of SARS-CoV-2 PLpro; set-up: species or system Severe acute respiratory syndrome coronavirus 2
A549 [9] = experiment: Cytotoxicity against human A549 cells overexpressing ACE2 receptor assessed as cell viability at <10 uM incubated for 48 hrs by Cell Titer-Glo luminescent assay; assay type: toxicity, cell-based; conditions: a549, 48 h
[10] = Drug concentration in C57BL/6J mouse plasma at 50 mg/kg, ip measured from 0.5 to 5 hrs by analytical analysis; assay type: ADME, organism-based; conditions: in vivo, time 0.5-5 hrs

For `CNC(=O)C[C@@H](NC(=O)c1cc(N(C)C2CNC2)ccc1C)c1cccc2ccccc12`, the IC50 [1] was “Not Active” and the Kd [2] was greater than 1000 µM.
For `Cc1ccc(NC2CNC2)cc1C(=O)N[C@H](C)c1cccc(-c2cccs2)c1` (single isomer, unassigned), the inhibition [3] was “Active” and the inhibition [4] was “Active”.
For `Cc1ccc(NC2CNC2)cc1C(=O)N[C@H](C)c1cccc(-c2ccc(CNC3CCCC3)s2)c1`, the Activity (A549 [5]) was “Non-Toxic”, the Activity (A549 [6]) was “Toxic” and the inhibition [3] was “Active”. The Kd [2] was 0.235 µM, the Activity (A549 [7]) was “Non-Toxic” and the inhibition [4] was “Active”.
Work on `COC(=O)/C=C/CNC(=O)CNC(=O)[C@H](CN)NC(=O)[C@H](CCc1ccc(O)cc1)NC(C)=O` yielded an IC50 [8] of 50 µM.
For `Cc1ccc(N)cc1C(=O)N[C@H](C)c1cccc2ccccc12`, the inhibition [3] was “Active” and the inhibition [4] was “Active”.
With `Cc1ccc(NC2CNC2)cc1C(=O)N[C@H](C)c1cccc2ccccc12` the inhibition [3] was “Active” and the inhibition [4] was “Active”.
For `Cc1ccc(NC2CNC2)cc1C(=O)N[C@H](C)c1cccc(-c2ccc(CN3CCCC3)s2)c1`, the Activity (A549 [9]) was “Non-Toxic”, the Activity (A549 [6]) was “Toxic” and the inhibition [3] was “Active”. For the same compound, the Activity (A549 [7]) was “Non-Toxic”, the concentration [10] was 12 µM and the inhibition [4] was “Active”.
`Cc1ccc(N)cc1C(=O)N[C@H](CCO)c1cccc2ccccc12` gave an IC50 ([1]; read-out: IC50) of 100 µM.
In the case of `COC(=O)/C=C/CNC(=O)CNC(=O)[C@H](CN)NC(=O)[C@H](CCc1nc2ccccc2s1)NC(C)=O`, the IC50 [8] is reported as 50 µM.
